In ChEMBL document CHEMBL1138795, “Inhibition of nucleoside transport by new analogues of 4-nitrobenzylthioinosine: replacement of the ribose moiety by substituted benzyl groups” (J Med Chem, 2004):

target: T1, Equilibrative nucleoside transporter 1 (Homo sapiens) (UniProt Q99808); experiment: Displacement of [3H]NBTI from human erythrocyte membrane at 10 uM
T1 sequence (whole entry): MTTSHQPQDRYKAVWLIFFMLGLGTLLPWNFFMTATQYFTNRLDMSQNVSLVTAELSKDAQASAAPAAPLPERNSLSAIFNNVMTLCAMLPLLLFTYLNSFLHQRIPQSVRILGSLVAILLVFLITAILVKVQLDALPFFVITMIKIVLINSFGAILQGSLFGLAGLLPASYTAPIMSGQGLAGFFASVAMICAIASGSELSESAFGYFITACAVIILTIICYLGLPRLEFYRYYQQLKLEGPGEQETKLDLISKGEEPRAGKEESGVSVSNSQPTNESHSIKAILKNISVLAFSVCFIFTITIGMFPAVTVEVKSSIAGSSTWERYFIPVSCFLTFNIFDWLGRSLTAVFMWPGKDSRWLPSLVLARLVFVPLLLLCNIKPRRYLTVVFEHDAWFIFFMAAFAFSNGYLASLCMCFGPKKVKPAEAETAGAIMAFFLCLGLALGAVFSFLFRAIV
How it was run: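 Human erythrocyte ghost membranes (whole blood lysed in 10 mM MgCl2/10 mM Tris-HCl pH 8.0, repeated water washes, resuspended in 50 mM Tris-HCl pH 7.4, stored −80 °C) incubated to equilibrium at 25 °C with [3H]NBTI (KD 0.59 nM). Test compound at a single 10 μM concentration. Result expressed as percent displacement of specific radioligand binding.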

Binding activity | SMILES
32% | O=[N+]([O-])c1ccc(CSc2ncnc3c2ncn3Cc2cccc(F)c2F)cc1
44% | O=[N+]([O-])c1ccc(CSc2ncnc3c2ncn3Cc2ccccc2Cl)cc1
6% | O=[N+]([O-])c1ccc(CSc2ncnc3c2ncn3Cc2c(Cl)cccc2Cl)cc1
42% | O=[N+]([O-])c1ccc(CSc2ncnc3c2ncn3Cc2ccccn2)cc1
47% | COc1cc(Cn2cnc3c(SCc4ccc([N+](=O)[O-])cc4)ncnc32)cc(OC)c1
38% | O=[N+]([O-])c1ccc(CSc2ncnc3c2ncn3Cc2ccccc2F)cc1
34% | O=[N+]([O-])c1ccc(CSc2ncnc3c2ncn3Cc2ccc(Cl)c(Cl)c2)cc1
32% | O=[N+]([O-])c1ccc(CSc2ncnc3c2ncn3Cc2c(F)cccc2F)cc1
24% | O=[N+]([O-])c1ccc(CSc2ncnc3c2ncn3Cc2ccc(OC(F)(F)F)cc2)cc1

target: T2, Equilibrative nucleoside transporter 1 (Homo sapiens, UniProt Q99808); experiment: Inhibition of [3H]NBTI binding to nucleoside transport protein of human erythrocyte membrane
T2 sequence (Q99808 whole entry): T1 sequence (whole entry)
How it was run: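 Equilibrium displacement of [3H]NBTI (KD 0.59 nM) from human erythrocyte ghost membranes at 25 °C. Membranes prepared by hypotonic lysis in Tris-HCl/MgCl2 pH 8.0 and resuspended in 50 mM Tris-HCl pH 7.4. Compounds giving ≥50% inhibition at 10 μM were run over a concentration range. IC50 values were converted to Ki, n = 3, reported with SEM.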

Ki | SMILES
711 nM | Cc1ccc(Cn2cnc3c(SCc4ccc([N+](=O)[O-])cc4)ncnc32)cc1
200 nM | O=[N+]([O-])c1ccc(CSc2ncnc3c2ncn3Cc2ccc([N+](=O)[O-])cc2)cc1
1640 nM | O=[N+]([O-])c1ccc(CSc2ncnc3c2ncn3Cc2cc(F)ccc2F)cc1
104 nM | COc1ccc(-c2ccccc2Cn2cnc3c(SCc4ccc([N+](=O)[O-])cc4)ncnc32)cc1
361 nM | O=[N+]([O-])c1ccc(CSc2ncnc3c2ncn3Cc2cccc(F)c2)cc1
86 nM | O=[N+]([O-])c1ccc(CSc2ncnc3c2ncn3Cc2ccccc2-c2cccc(C(F)(F)F)c2)cc1
130 nM | O=[N+]([O-])c1ccc(CSc2ncnc3c2ncn3Cc2ccc(I)cc2)cc1
1540 nM | O=[N+]([O-])c1ccc(CSc2ncnc3c2ncn3Cc2cc(F)cc(F)c2)cc1
4880 nM | O=[N+]([O-])c1ccc(CSc2ncnc3c2ncn3Cc2ccc(F)cc2F)cc1
2170 nM | O=[N+]([O-])c1ccc(CSc2ncnc3c2ncn3Cc2cccc(C(F)(F)F)c2)cc1
563 nM | COc1ccc(Cn2cnc3c(SCc4ccc([N+](=O)[O-])cc4)ncnc32)cc1
3340 nM | O=[N+]([O-])c1ccc(CSc2ncnc3c2ncn3Cc2ccc(F)cc2)cc1
2710 nM | O=[N+]([O-])c1ccc(CSc2ncnc3c2ncn3Cc2cccnc2)cc1
93 nM | O=[N+]([O-])c1ccc(CSc2ncnc3c2ncn3Cc2ccccc2-c2ccc(F)cc2)cc1
196 nM | O=[N+]([O-])c1ccc(CSc2ncnc3c2ncn3Cc2ccccc2-c2ccccc2O)cc1
39 nM | O=[N+]([O-])c1ccc(CSc2ncnc3c2ncn3Cc2ccccc2O)cc1
196 nM | O=[N+]([O-])c1ccc(CSc2ncnc3c2ncn3Cc2ccccc2-c2cccc(O)c2)cc1
236 nM | O=[N+]([O-])c1ccc(CSc2ncnc3c2ncn3Cc2ccc(Cl)cc2)cc1
154 nM | O=[N+]([O-])c1ccc(CSc2ncnc3c2ncn3Cc2ccccc2-c2ccc(O)cc2)cc1

Ki | SMILES
281 nM | O=[N+]([O-])c1ccc(CSc2ncnc3c2ncn3Cc2ccccc2-c2ccccc2)cc1
124 nM | Nc1ccccc1Cn1cnc2c(SCc3ccc([N+](=O)[O-])cc3)ncnc21
653 nM | O=[N+]([O-])c1ccc(CSc2ncnc3c2ncn3Cc2ccc(F)c(F)c2)cc1
221 nM | COc1cccc(-c2ccccc2Cn2cnc3c(SCc4ccc([N+](=O)[O-])cc4)ncnc32)c1
39 nM | O=[N+]([O-])c1ccc(CSc2ncnc3c2ncn3Cc2ccccc2-c2ccc(C(F)(F)F)cc2)cc1
129 nM | O=[N+]([O-])c1ccc(CSc2ncnc3c2ncn3Cc2ccccc2-c2cccs2)cc1
126 nM | Cc1ccccc1-c1ccccc1Cn1cnc2c(SCc3ccc([N+](=O)[O-])cc3)ncnc21
110 nM | COc1ccccc1Cn1cnc2c(SCc3ccc([N+](=O)[O-])cc3)ncnc21
225 nM | COc1ccccc1-c1ccccc1Cn1cnc2c(SCc3ccc([N+](=O)[O-])cc3)ncnc21
2170 nM | O=[N+]([O-])c1ccc(CSc2ncnc3c2ncn3Cc2ccncc2)cc1
212 nM | O=[N+]([O-])c1ccc(CSc2ncnc3c2ncn3Cc2cccc(Cl)c2)cc1
153 nM | O=[N+]([O-])c1ccc(CSc2ncnc3c2ncn3Cc2cccc(O)c2)cc1
264 nM | COc1cccc(Cn2cnc3c(SCc4ccc([N+](=O)[O-])cc4)ncnc32)c1
89 nM | O=[N+]([O-])c1ccc(CSc2ncnc3c2ncn3Cc2ccccc2-c2ccsc2)cc1
422 nM | CC(C)(C)OC(=O)Nc1ccccc1Cn1cnc2c(SCc3ccc([N+](=O)[O-])cc3)ncnc21
488 nM | O=[N+]([O-])c1ccc(CSc2ncnc3c2ncn3CCCc2ccccc2)cc1
2200 nM | O=[N+]([O-])c1ccc(CSc2ncnc3c2ncn3CCc2ccccc2)cc1
111 nM | O=[N+]([O-])c1ccc(CSc2ncnc3c2ncn3Cc2ccccc2-c2ccccc2F)cc1
